Results on 1 molecule are retold here after ChEMBL document CHEMBL5131562, “1,3-Dioxane-Linked Novel Bacterial Topoisomerase Inhibitors: Expanding Structural Diversity and the Antibacterial Spectrum” (ACS Med Chem Lett, 2022).

≈ marks a conversion by molar mass, not a printed value.

One data set concerns Staphylococcus aureus. Description: Antibacterial activity against Staphylococcus aureus 3527 by CLSI method. The format is functional.
Conditions: not given
`O=C1COc2ccc(CN[C@H]3CO[C@H](CC4Cn5c(=O)ccc6ccc(F)c4c65)OC3)nc2N1` (stereo not given in full) returned a minimum inhibitory concentration (MIC) of 0.25 µg/mL (≈ 0.536 µM).

The next data set has as its system Staphylococcus aureus. Put plainly: Antibacterial activity against Staphylococcus aureus harbouring GyrA D83N mutant by CLSI method. The data set is classed as functional.
Conditions: not given
Take `O=C1COc2ccc(CN[C@H]3CO[C@H](CC4Cn5c(=O)ccc6ccc(F)c4c65)OC3)nc2N1` (stereo not given in full): the MIC amounted to 4 µg/mL (≈ 8.58 µM).

For another data set, the system named is Staphylococcus aureus. Description: Antibacterial activity against methicillin-resistant Staphylococcus aureus USA300 by CLSI method. The format is functional.
Conditions: not given
`O=C1COc2ccc(CN[C@H]3CO[C@H](CC4Cn5c(=O)ccc6ccc(F)c4c65)OC3)nc2N1` (stereo not given in full) came in with an MIC of 0.25 µg/mL (≈ 0.536 µM).

The next data set has as its target DNA gyrase (Staphylococcus aureus, UniProt P0A0K8+P20831). Description: Inhibition of Staphylococcus aureus DNA gyrase supercoiling activity incubated for 25 min by ethidium bromide/bromophenol blue staining based agarose gel electrophoresis analysis. The format is protein-complex assay.
Conditions: not given
Take `O=C1COc2ccc(CN[C@H]3CO[C@H](CC4Cn5c(=O)ccc6ccc(F)c4c65)OC3)nc2N1` (stereo not given in full): the IC50 amounted to 1.6 µM.

Test system in a further data set: not listed separately
Put plainly: Cytotoxicity activity against human K562 cells assessed as inhibition of cellular growth. The data set is classed as toxicity, cell-based.
Conditions: not given
An outline of the steps:
(§1)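 Human K562 leukemia cells were tested alongside K/VP.5, an etoposide-resistant clonal subline derived from them that has reduced levels of human topoisomerase IIα. Cell growth inhibition was expressed as an IC50.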
Turning to `O=C1COc2ccc(CN[C@H]3CO[C@H](CC4Cn5c(=O)ccc6ccc(F)c4c65)OC3)nc2N1` (stereo not given in full), the IC50 worked out at 101 µM.

In another data set the test system is Neisseria gonorrhoeae. Put plainly: Antimicrobial activity against Neisseria gonorrhoeae K strain harbouring type 2 topoisomerase GyrA S91F, D95N and ParC S87R, S88P mutant incubated for 20 to 24 hrs by CLSI protocol based broth microdilution method. The data set is classed as functional. Particulars: time 20-24 hrs.
Molecule `O=C1COc2ccc(CN[C@H]3CO[C@H](CC4Cn5c(=O)ccc6ccc(F)c4c65)OC3)nc2N1` (stereo not given in full) yielded a minimum inhibitory concentration (MIC) of 0.12 µg/mL (≈ 0.257 µM).

The subject of another data set is Staphylococcus aureus. Put plainly: Selectivity ratio of IC50 for inhibition of Staphylococcus aureus DNA topoisomerase 4 decatenation activity to IC50 for inhibition of Staphylococcus aureus DNA gyrase supercoiling activity.
Conditions: not given
In the case of `O=C1COc2ccc(CN[C@H]3CO[C@H](CC4Cn5c(=O)ccc6ccc(F)c4c65)OC3)nc2N1` (stereo not given in full), the Ratio IC50 worked out at 0.81.

Test system in a further data set: not listed separately
Put plainly: Metabolic stability in mouse liver microsomes assessed as half life. The data set is classed as ADME, Microsome.
Conditions: not given
`O=C1COc2ccc(CN[C@H]3CO[C@H](CC4Cn5c(=O)ccc6ccc(F)c4c65)OC3)nc2N1` (stereo not given in full): the half-life was 18.4 min.

A further data set deals with Voltage-gated inwardly rectifying potassium channel KCNH2 (Homo sapiens, UniProt Q12809). Put plainly: Inhibition of hERG cardiac ion channel. The data set is classed as toxicity.
Conditions: not given
In short, it runs like this:
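hERG channel inhibition was run by a contract lab. […] Determinations were made in duplicate or triplicate (n = 2 or 3).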
For the molecule `O=C1COc2ccc(CN[C@H]3CO[C@H](CC4Cn5c(=O)ccc6ccc(F)c4c65)OC3)nc2N1` (stereo not given in full), the IC50 was 30 µM.

A further data set relates to Neisseria gonorrhoeae. Put plainly: Antimicrobial activity against wild type Neisseria gonorrhoeae V strain harbouring type 2 topoisomerase GyrA S91F, D95G and ParC S87R mutant incubated for 20 to 24 hrs by CLSI protocol based broth microdilution method. The format is functional. The conditions noted are these: time 20-24 hrs.
Regarding `O=C1COc2ccc(CN[C@H]3CO[C@H](CC4Cn5c(=O)ccc6ccc(F)c4c65)OC3)nc2N1` (stereo not given in full), the minimum inhibitory concentration (MIC) was at most 0.03 µg/mL.

The next data set deals with Neisseria gonorrhoeae. Description: Antimicrobial activity against wild type Neisseria gonorrhoeae O strain incubated for 20 to 24 hrs by CLSI protocol based broth microdilution method. The data set is classed as functional. The conditions noted are these: time 20-24 hrs.
`O=C1COc2ccc(CN[C@H]3CO[C@H](CC4Cn5c(=O)ccc6ccc(F)c4c65)OC3)nc2N1` (stereo not given in full): the minimum inhibitory concentration (MIC) was 0.25 µg/mL (≈ 0.536 µM).

The test system of another data set is Staphylococcus aureus. Description: Antibacterial activity against cystic fibrosis isolate Staphylococcus aureus by CLSI method.
Conditions: not given
The data set is classed as functional.
`O=C1COc2ccc(CN[C@H]3CO[C@H](CC4Cn5c(=O)ccc6ccc(F)c4c65)OC3)nc2N1` (stereo not given in full) registered a minimal inhibitory concentration (MIC) of 0.5 µg/mL (≈ 1.07 µM).

Test system in the next data set: not listed separately
Description: Cytotoxicity activity against human K/VP.5 cells assessed as inhibition of cellular growth.
Conditions: not given
The format is toxicity, cell-based. In short, it runs like this:
as §1
With `O=C1COc2ccc(CN[C@H]3CO[C@H](CC4Cn5c(=O)ccc6ccc(F)c4c65)OC3)nc2N1` (stereo not given in full), the IC50 worked out at 127 µM.

For another data set, the system named is Neisseria gonorrhoeae. Description: Antimicrobial activity against wild type Neisseria gonorrhoeae ATCC 49226 incubated for 20 to 24 hrs by CLSI protocol based broth microdilution method. The data set is classed as functional. Particulars: time 20-24 hrs.
For `O=C1COc2ccc(CN[C@H]3CO[C@H](CC4Cn5c(=O)ccc6ccc(F)c4c65)OC3)nc2N1` (stereo not given in full), the MIC stood at 0.12 µg/mL (≈ 0.257 µM).

The next data set deals with Staphylococcus aureus. Description: Antibacterial activity against Staphylococcus aureus ATCC 29213 by CLSI method. The data set is classed as functional.
Conditions: not given
As to `O=C1COc2ccc(CN[C@H]3CO[C@H](CC4Cn5c(=O)ccc6ccc(F)c4c65)OC3)nc2N1` (stereo not given in full), it took 0.5 µg/mL (≈ 1.07 µM) to inhibit growth (MIC).

A further data set has as its target Topoisomerase IV (Staphylococcus aureus, UniProt P0C1S7+P0C1U9). Description: Inhibition of Staphylococcus aureus DNA topoisomerase 4 decatenation activity using kDNA as substrate incubated for 10 to 20 min by ethidium bromide/bromophenol blue staining based agarose gel electrophoresis analysis. The format is protein-complex assay.
Conditions: not given
Consider `O=C1COc2ccc(CN[C@H]3CO[C@H](CC4Cn5c(=O)ccc6ccc(F)c4c65)OC3)nc2N1` (stereo not given in full), for which the 50% inhibitory concentration (IC50) turned out to be 1.3 µM.

The test system of a further data set is Neisseria gonorrhoeae. Put plainly: Antimicrobial activity against wild type Neisseria gonorrhoeae Y strain harbouring type 2 topoisomerase GyrA S91F, D95G and ParC S87R mutant incubated for 20 to 24 hrs by CLSI protocol based broth microdilution method. The data set is classed as functional. The conditions noted are these: time 20-24 hrs.
For the molecule `O=C1COc2ccc(CN[C@H]3CO[C@H](CC4Cn5c(=O)ccc6ccc(F)c4c65)OC3)nc2N1` (stereo not given in full), the lowest concentration to inhibit growth (MIC) was 0.12 µg/mL (≈ 0.257 µM).

Another data set concerns Neisseria gonorrhoeae. Put plainly: Antimicrobial activity against wild type Neisseria gonorrhoeae F strain incubated for 20 to 24 hrs by CLSI protocol based broth microdilution method. The data set is classed as functional. The conditions noted are these: time 20-24 hrs.
`O=C1COc2ccc(CN[C@H]3CO[C@H](CC4Cn5c(=O)ccc6ccc(F)c4c65)OC3)nc2N1` (stereo not given in full) registered an MIC of 0.06 µg/mL (≈ 0.129 µM).

The subject of the next data set is Neisseria gonorrhoeae. Description: Antimicrobial activity against Neisseria gonorrhoeae G strain harbouring type 2 topoisomerase GyrA S91F and ParE G410V mutant incubated for 20 to 24 hrs by CLSI protocol based broth microdilution method. The data set is classed as functional. The conditions noted are these: time 20-24 hrs.
As to `O=C1COc2ccc(CN[C@H]3CO[C@H](CC4Cn5c(=O)ccc6ccc(F)c4c65)OC3)nc2N1` (stereo not given in full), the minimal inhibitory concentration (MIC) stood at 0.25 µg/mL (≈ 0.536 µM).

A further data set concerns Neisseria gonorrhoeae. Put plainly: Antimicrobial activity against wild type Neisseria gonorrhoeae P strain incubated for 20 to 24 hrs by CLSI protocol based broth microdilution method. The data set is classed as functional. Particulars: time 20-24 hrs.
As to `O=C1COc2ccc(CN[C@H]3CO[C@H](CC4Cn5c(=O)ccc6ccc(F)c4c65)OC3)nc2N1` (stereo not given in full), it took 0.25 µg/mL (≈ 0.536 µM) to inhibit growth (MIC).
